Data published in ChEMBL document CHEMBL4842317, “Discovery of novel 3-hydroxyandrosta-5,7-Diene-17-Carboxylic acid derivatives as anti-inflammatory bowel diseases (IBD) agents” (Eur J Med Chem, 2021).
Active and inactive are the calls of the source. No cut-off for these calls is given here.

Experiments:
[1] = system: RAW264.7; assay: Antiinflammatory activity against mouse RAW264.7 cells assessed as inhibition of LPS-induced NO production at 20 uM after 24 hrs by Griess assay; type: functional
Outline: (§1)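 RAW 264.7 cells (1 × 10^5 cells/mL) are cultured 24 h, stimulated with LPS (100 ng/mL final), and treated with compounds from 100 μM downward for 24 h in DMEM with 10% FBS. Medium nitrite is measured by Griess reaction (sulfanilamide, naphthylethylenediamine, phosphoric acid, 10 min, room temperature, dark). Mean + SD from three independent experiments.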

[2] = system: RAW264.7; assay: Cytotoxicity against mouse RAW264.7 cells assessed as reduction in cell viability at 3 to 100 uM incubated for 24 hrs by MTT assay; type: cell-based; settings: raw264.7, 24 h, dose 3-100 µM
Outline: (§2)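 RAW 264.7 cells are seeded at 1.0 × 10^4 per well and incubated overnight. Compounds are added at concentrations from 100 μM downward, with or without LPS (100 ng/mL), for 24 h. MTT (0.5 mg/mL) is added for 4 h and the formazan is dissolved in DMSO for the read-out.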

[3] = system: RAW264.7; assay: Cytotoxicity against mouse RAW264.7 cells assessed as reduction in cell viability at 3 to 100 uM incubated for 24 hrs in presence of LPS by MTT assay; type: cell-based; settings: raw264.7, 24 h, dose 3-100 µM; outline: as §2
[4] = system: RAW264.7; assay: Antiinflammatory activity against mouse RAW264.7 cells assessed as inhibition of LPS-induced NO production measured after 24 hrs by Griess assay; type: functional, cell-based; settings: RAW264.7, 24 h; outline: as §1
[5] = system: RAW264.7; assay: Antiinflammatory activity against mouse RAW264.7 cells assessed as decrease in LPS-induced IL-1beta mRNA expression at 20 uM in presence of LPS by qRT-PCR analysis; type: functional, cell-based
Outline: (§3)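 RAW 264.7 cells are grown 12 h in six-well plates, then exposed to LPS (100 ng/ml) plus compound for 8 h. Reverse transcription is followed by SYBR Green qPCR with GAPDH as internal control. Relative expression is calculated by 2^-ΔΔCT versus the untreated control. Mean + SD from three independent experiments.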

[6] = system: RAW264.7; assay: Antiinflammatory activity against mouse RAW264.7 cells assessed as inhibition of LPS-induced iNOS mRNA expression at 20 uM incubated for 8 hrs in presence of LPS by qRT-PCR analysis; type: functional, cell-based; outline: as §3
[7] = system: RAW264.7; assay: Antiinflammatory activity against mouse RAW264.7 cells assessed as inhibition of LPS-induced COX2 mRNA expression at 20 uM incubated for 8 hrs in presence of LPS by qRT-PCR analysis; type: functional, cell-based; outline: as §3
[8] = system: RAW264.7; assay: Antiinflammatory activity against mouse RAW264.7 cells assessed as decrease in LPS-induced IL-6 mRNA expression at 20 uM in presence of LPS by qRT-PCR analysis; type: functional, cell-based; outline: as §3
[9] = system: RAW264.7; assay: Antiinflammatory activity against mouse RAW264.7 cells assessed as decrease in LPS-induced TNF-alpha mRNA expression at 20 uM in presence of LPS by qRT-PCR analysis; type: functional, cell-based; outline: as §3
[10] = system: RAW264.7; assay: Antiinflammatory activity against mouse RAW264.7 cells assessed as inhibition of LPS-induced MCP-1 mRNA expression at 20 uM in presence of LPS by qRT-PCR analysis; type: functional, cell-based; outline: as §3
[11] = system: RAW264.7; assay: Antiinflammatory activity against mouse RAW264.7 cells assessed as decrease in LPS-induced NF-kappB mRNA expression at 20 uM in presence of LPS by qRT-PCR analysis; type: functional, cell-based; outline: as §3
[12] = system: Mus musculus; assay: Antiinflammatory activity against DSS-induced colitis C57BL/6 mouse model assessed as dispersed CD86-positive cells in colon at 20 mg/kg, ip administered for 7 days by hematoxylin and eosin staining based microscopic analysis; type: functional, organism-based; settings: time 7.0 day
Outline: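 DSS colitis (3.5% DSS, male C57BL/6 mice, n=5 per group) with 7-day intraperitoneal dosing in saline/castor oil/ethanol/DMSO vehicle. Colons are fixed in formalin, paraffin-embedded and stained with H&E (viewed at 200X). Separately, sections undergo CD86 immunohistochemistry (citrate antigen retrieval, 3% H2O2 block, 1:200 primary and HRP secondary, hematoxylin counterstain) viewed at 400X.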

[13] = system: Mus musculus; assay: Antiinflammatory activity against DSS-induced colitis C57BL/6 mouse model assessed as reduction in scores of stool consistency and bleeding at 20 mg/kg, ip administered for 7 days by immunohistochemistry analysis; type: functional, organism-based; settings: time 7.0 day

Row | Structure (SMILES) | inhibition at 20 µM [1] [%] | Activity [2] | Activity [3] | IC50 [4] [µM] | Activity [5] | Activity [6] | Activity [7] | Activity [8] | Activity [9] | Activity [10] | Activity [11] | Activity [12] | Activity [13]
1 | CCCCOC(=O)[C@H]1CC[C@H]2C3=CC=C4C[C@@H](O)CC[C@]4(C)[C@H]3CC[C@]12C | 37.8 | Non-Toxic | Non-Toxic | > 20 |  |  |  |  |  |  |  |  | 
2 | CCCC[C@](C)(O)[C@H]1CC[C@H]2C3=CC=C4C[C@@H](O)CC[C@]4(C)[C@H]3CC[C@@]21C | 28.8 | Non-Toxic | Non-Toxic | > 20 |  |  |  |  |  |  |  |  | 
3 | C[C@]12CC[C@H]3[C@@H](CC=C4C[C@@H](O)CC[C@@]43C)[C@@H]1CC[C@@H]2C(=O)NCCO | 41.1 | Non-Toxic | Non-Toxic | > 20 |  |  |  |  |  |  |  |  | 
4 | CCN(CC)C(=O)[C@H]1CC[C@H]2[C@@H]3CC=C4C[C@@H](O)CC[C@]4(C)[C@H]3CC[C@]12C | 25.5 | Non-Toxic | Non-Toxic | > 20 |  |  |  |  |  |  |  |  | 
5 | CC(=O)NCCNC(=O)[C@H]1CC[C@H]2[C@@H]3CC=C4C[C@@H](O)CC[C@]4(C)[C@H]3CC[C@]12C | 16.1 | Non-Toxic | Non-Toxic | > 20 |  |  |  |  |  |  |  |  | 
6 | CCCCNC(=O)[C@H]1CC[C@H]2[C@@H]3CC=C4C[C@@H](O)CC[C@]4(C)[C@H]3CC[C@]12C | 44.4 | Non-Toxic | Non-Toxic | > 20 |  |  |  |  |  |  |  |  | 
7 | CCCOC(=O)[C@H]1CC[C@H]2C3=CC=C4C[C@@H](O)CC[C@]4(C)[C@H]3CC[C@]12C | 89.4 | Non-Toxic | Non-Toxic | 9.02 | Active | Active | Active | Active | Active | Active | Active |  | 
8 | C[C@]12CC[C@H]3[C@@H](CC=C4C[C@@H](O)CC[C@@]43C)[C@@H]1CC[C@@H]2C(=O)Nc1n[nH]cc1C#N | 24.9 | Non-Toxic | Non-Toxic | > 20 |  |  |  |  |  |  |  |  | 
9 | CCCNC(=O)[C@H]1CC[C@H]2[C@@H]3CC=C4C[C@@H](O)CC[C@]4(C)[C@H]3CC[C@]12C | 72.8 | Non-Toxic | Non-Toxic | 15.6 | inactive | inactive | Active | inactive | inactive | Active | Active |  | 
10 | COC(=O)[C@H]1CC[C@H]2C3=CC=C4C[C@@H](O)CC[C@]4(C)[C@H]3CC[C@]12C | 21.8 | Non-Toxic | Non-Toxic | > 20 |  |  |  |  |  |  |  |  | 
11 | C[C@]12CC[C@H]3[C@@H](CC=C4C[C@@H](O)CC[C@@]43C)[C@@H]1CC[C@@H]2C(=O)NCCCn1ccnc1 | 50.4 | Non-Toxic | Non-Toxic | > 20 |  |  |  |  |  |  |  |  | 
12 | C[C@]12CC[C@H]3[C@@H](CC=C4C[C@@H](O)CC[C@@]43C)[C@@H]1CC[C@@H]2C(=O)NCCN1CCOCC1 | 36.4 | Non-Toxic | Non-Toxic | > 20 |  |  |  |  |  |  |  |  | 
13 | C[C@]12CC[C@H]3[C@@H](CC=C4C[C@@H](O)CC[C@@]43C)[C@@H]1CC[C@@H]2C(=O)NC1CC1 | 40.5 | Non-Toxic | Non-Toxic | > 20 |  |  |  |  |  |  |  |  | 
14 | C[C@@H]1C[C@H]2[C@@H]3CCC4=CC(=O)C=C[C@]4(C)[C@@]3(F)[C@@H](O)C[C@]2(C)[C@@]1(O)C(=O)CO [DEXAMETHASONE] | 93.6 |  |  | 14.8 |  |  |  |  | Active |  |  | Active | Active
15 | CC(C)CCNC(=O)[C@H]1CC[C@H]2[C@@H]3CC=C4C[C@@H](O)CC[C@]4(C)[C@H]3CC[C@]12C | 59.2 | Non-Toxic | Non-Toxic | 11.3 |  |  |  |  |  |  |  |  | 
16 | C[C@]12CC[C@H]3[C@@H](CC=C4C[C@@H](O)CC[C@@]43C)[C@@H]1CC[C@@H]2C(=O)NCCc1cccs1 | 55.6 | Non-Toxic | Non-Toxic | 21.2 |  |  |  |  |  |  |  |  | 
17 | CC[C@](C)(O)[C@H]1CC[C@H]2C3=CC=C4C[C@@H](O)CC[C@]4(C)[C@H]3CC[C@@]21C | 52.5 | Non-Toxic | Non-Toxic | 27 |  |  |  |  |  |  |  |  | 
18 | C[C@]12CC[C@H]3[C@@H](CC=C4C[C@@H](O)CC[C@@]43C)[C@@H]1CC[C@@H]2C(=O)NCCc1ccccc1 | 45.4 | Non-Toxic | Non-Toxic | > 20 |  |  |  |  |  |  |  |  | 
19 | CCOC(=O)[C@H]1CC[C@H]2C3=CC=C4C[C@@H](O)CC[C@]4(C)[C@H]3CC[C@]12C | 11.3 | Non-Toxic | Non-Toxic | > 20 |  |  |  |  |  |  |  |  | 
20 | CC(C)NC(=O)[C@H]1CC[C@H]2[C@@H]3CC=C4C[C@@H](O)CC[C@]4(C)[C@H]3CC[C@]12C | 7.84 | Non-Toxic | Non-Toxic | > 20 |  |  |  |  |  |  |  |  | 
21 | Cc1ccn(C(=O)[C@H]2CC[C@H]3[C@@H]4CC=C5C[C@@H](O)CC[C@]5(C)[C@H]4CC[C@]23C)n1 | 35.8 | Non-Toxic | Non-Toxic | > 20 |  |  |  |  |  |  |  |  | 
22 | C[C@]12CC[C@H]3[C@@H](CC=C4C[C@@H](O)CC[C@@]43C)[C@@H]1CC[C@@H]2C(=O)NCCN1CCCC1 | 50.4 | Non-Toxic | Non-Toxic | 31.3 |  |  |  |  |  |  |  |  | 
23 | C[C@]12CC[C@H]3[C@@H](CC=C4C[C@@H](O)CC[C@@]43C)[C@@H]1CC[C@@H]2C(=O)NC1CCCCC1 | 47.8 | Non-Toxic | Non-Toxic | > 20 |  |  |  |  |  |  |  |  | 
24 | CC(C)(O)CNC(=O)[C@H]1CC[C@H]2[C@@H]3CC=C4C[C@@H](O)CC[C@]4(C)[C@H]3CC[C@]12C | 38.8 | Non-Toxic | Non-Toxic | > 20 |  |  |  |  |  |  |  |  | 
25 | C[C@]12CC[C@H]3[C@@H](CC=C4C[C@@H](O)CC[C@@]43C)[C@@H]1CC[C@@H]2C(=O)N1CCCCC1 | 37.4 | Non-Toxic | Non-Toxic | > 20 |  |  |  |  |  |  |  |  | 
26 | CCC[C@](C)(O)[C@H]1CC[C@H]2C3=CC=C4C[C@@H](O)CC[C@]4(C)[C@H]3CC[C@@]21C | 55.3 | Non-Toxic | Non-Toxic | > 20 |  |  |  |  |  |  |  |  | 
